Data reported in ChEMBL document CHEMBL1123624, “Prodrugs of L-cysteine as protective agents against acetaminophen-induced hepatotoxicity. 2-(Polyhydroxyalkyl)- and 2-(polyacetoxyalkyl)thiazolidine-4(R)-carboxylic acids” (1987).

Tests used:
[1] = organism: Mus musculus; assay: Number of mice with necrosis was measured for compound along with acetaminophen showing necrosis rating of 0 was reported.; type: functional
[2] = organism: Mus musculus; assay: No of mice protected out of 10 against acetaminophen-induced Hepatotoxicity after 48 h; type: functional
In short: (§1)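 Male Swiss-Webster mice (19–31 g) were fasted overnight with water available. They received acetaminophen 750 mg/kg (4.97 mmol/kg) ip and then, 30 min later, prodrug 2.45 mmol/kg ip. The prodrug was given in sterile water, sterile 0.1 N NaHCO3, or as a slurry in 2% CMC. Food was then restored, and animals were checked at 12, 24 and 48 h. Survivors were counted at 48 h.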

[3] = organism: Rattus norvegicus; assay: In vitro increased GSH content of rat hepatocytes when incubated with compound after 4 hr at 1.0 mM concentration.; type: functional, Hepatocyte
In short: (§2)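 Primary rat hepatocyte cultures exposed to prodrug for 4 h; medium aspirated, cells rinsed with cold PBS, deproteinized with 5% sulfosalicylic acid. Total GSH (GSH + GSSG) measured by modified DTNB–glutathione reductase recycling, from cycling rate (ΔOD 412 nm/min); expressed as nmol/10^6 cells ± SE and relative to untreated controls.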

[4] = organism: Mus musculus; assay: Number of mice with necrosis was measured for compound along with acetaminophen showing necrosis rating of 1+ was reported.; type: functional
[5] = organism: Rattus norvegicus; assay: GSH level related to controls; type: functional; in short: as §2
[6] = organism: Rattus norvegicus; assay: Inhibitory effect on GSH elevation elicited by compound in rat hepatocytes in the presence of buthionine sulfoximine (BSO) (0.2 mM); type: functional, Hepatocyte
In short: (§3)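 Primary rat hepatocytes pre-exposed to buthionine sulfoximine (0.20 mM) before 4 h incubation with prodrug (1.0 mM). Total GSH (GSH + GSSG) after PBS rinse and 5% sulfosalicylic acid deproteinization, by modified DTNB–glutathione reductase recycling (ΔOD 412 nm/min). Reported as nmol/10^6 cells ± SE and relative to untreated controls.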

[7] = organism: Mus musculus; assay: Number of mice with necrosis was measured for compound along with acetaminophen showing necrosis rating of 2+ was reported.; type: functional
[8] = organism: Mus musculus; assay: Number of mice with necrosis was measured for compound along with acetaminophen showing necrosis rating of 4+ was reported.; type: functional
[9] = organism: Mus musculus; assay: Number of mice with necrosis was measured for compound along with acetaminophen showing necrosis rating of 3+ was reported.; type: functional
[10] = organism: Rattus norvegicus; assay: GSH level related to controls in the presence of buthionine sulfoximine (BSO) (0.2 mM); type: functional; in short: as §3
[11] = organism: Mus musculus; assay: Percentage survival of mice after 48 hr.; type: functional; design: concentration or dose not given beside the values; in short: as §1
[12] = organism: Mus musculus; assay: Number of mice with necrosis was measured for compound along with acetaminophen and number of animals showing necrosis rating of 2+ was reported.; type: functional
[13] = organism: Rattus norvegicus; assay: In vitro increased GSH content of rat hepatocytes when incubated with compound after 4 hr at 2.5 mM concentration.; type: functional, Hepatocyte; in short: as §2
[14] = organism: Mus musculus; assay: Number of mice with necrosis was measured for compound along with acetaminophen and number of animals showing necrosis rating of 4+ was reported.; type: functional
[15] = organism: Mus musculus; assay: Number of mice with necrosis was measured for compound along with acetaminophen and number of animals showing necrosis rating of 3+ was reported.; type: functional
[16] = organism: Mus musculus; assay: Number of mice with necrosis was measured for compound along with acetaminophen and number of animals showing necrosis rating of 1+ was reported.; type: functional
[17] = organism: Mus musculus; assay: Protection of mice against acetaminophen-induced Hepatotoxicity; type: functional
In short: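 Fasted male Swiss-Webster mice (19–31 g) were given acetaminophen 750 mg/kg ip, then prodrug 2.45 mmol/kg ip 30 min later. Outcomes were 48-h survival plus histology. Central-lobe liver sections came from animals found dead at 12/24/48 h or killed at 48 h. Sections were formalin-fixed and H&E-stained. Necrosis was rated blind using Mitchell's scale.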

[18] = organism: Mus musculus; assay: Number of mice with necrosis was measured for compound along with acetaminophen and number of animals showing necrosis rating of 0 was reported.; type: functional
[19] = organism: Mus musculus; assay: No of mice protected out of 12 against acetaminophen-induced Hepatotoxicity after 48 h; type: functional; in short: as §1

Structure (SMILES)	No. of animals [1]	No. of survivors [2]	[GSH] [3]	No. of animals [4]	GSH level [5]	[GSH] [6]	No. of animals [7]	No. of animals [8]	No. of animals [9]	GSH level [10]	Survival [11]	No. of animals [12]	[GSH] [13]	No. of animals [14]	No. of animals [15]	No. of animals [16]	Survival [17]	No. of animals [18]	No. of survivors [19]
O=C(O)[C@@H]1CSC(C(O)C(O)C(O)CO)N1 (stereo in doubt; 1c)	0	3	45.9 nmol/10^6 cells	0	1.3	22.4 nmol/10^6 cells	0	9	1	0.6	30%								
CC(=O)N[C@@H](CS)C(=O)O [ACETYLCYSTEINE]											94%	0	45.8 nM (10e6*cells)-1	1	1	3	17%	13	
O=C(O)[C@@H]1CSC(C(O)C(O)C(O)C(O)CO)N1 (stereo in doubt; 1g)	0	3	75.2 nmol/10^6 cells	2	2.1	25.4 nmol/10^6 cells	0	7	1		30%								
O=C(O)[C@@H]1CSC(C(O)C(O)C(O)C(O)CO)N1 (stereo in doubt; 1f)	1	6	58 nmol/10^6 cells	3	1.6	23.2 nmol/10^6 cells	2	4	0	0.7	60%								
O=C(O)[C@@H]1CSC(C(O)C(O)C(O)C(O)CO)N1 (stereo in doubt; 1h)	3	4	57.8 nmol/10^6 cells	0		18.9 nmol/10^6 cells	1	6		0.5	40%								
O=C(O)[C@@H]1CSC(C(O)C(O)C(O)CO)N1 (stereo in doubt; 1b)		4	42.9 nmol/10^6 cells	1	1.2	19.5 nmol/10^6 cells	2	7			40%								
O=C(O)[C@@H]1CSC(C(O)C(O)C(O)CO)N1 (stereo in doubt; 1d)	4		61.2 nmol/10^6 cells	2	1.7	16.2 nmol/10^6 cells	6	0	0	0.5	100%								12
O=C(O)[C@@H]1CSC(C(O)C(O)C(O)CO)N1 (stereo in doubt; 1e)	3	6	58.3 nmol/10^6 cells		1.6	22.6 nmol/10^6 cells		5		0.8	60%								
CC(=O)Nc1ccc(O)cc1 [ACETAMINOPHEN]	0			0			1	11	0		17%								2
O=C(O)[C@@H]1CSC(C(O)CO)N1 (some centres undefined)	0	3	46.1 nmol/10^6 cells	0	1.3	18.3 nmol/10^6 cells	1	7	2	0.5	30%								
